Source: ChEMBL document CHEMBL1134439, “Radioiodinated styrylbenzenes and thioflavins as probes for amyloid aggregates” (J Med Chem, 2001)

Assays:
[1] = target: T1, Amyloid-beta precursor protein (Homo sapiens, UniProt P05067); experiment: Inhibition constant for aggregates of amyloid beta compared to [125I]IMSB
Outline: (§1)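 Aβ(1-40) or Aβ(1-42) aggregated at 0.5 or 0.25 mg/mL respectively in pH 7.4 buffer (10 mM sodium phosphate, 1 mM EDTA), 37 °C, 36-42 h with shaking. Competition against ¹²⁵I radioligand with fibrils 10-50 nM (final), 10% EtOH, 1 mL. Incubation 3 h room temperature. Bound ligand collected by GF/B filtration, γ-counted. Ki by nonlinear regression. Mean ± SEM, three experiments in duplicate.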

Mus musculus [2] = experiment: Biodistribution was measured in mice heart 6 hours after intravenous injection of [125I]-labeled styrylbenzene.; format: ADME, organism-based; settings: in vivo
Outline: (§2)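 ICR mice (2-3 months old, 20-30 g) under ether anesthesia received 5-10 µCi ¹²⁵I tracer in 0.15 mL saline by tail-vein injection. Animals were killed by cardiac excision at set times post-injection. Organs were removed, weighed and γ-counted. Values are % dose per organ against diluted injectate aliquots, taking blood and muscle as 7% and 40% of body weight. Mean of 3-4 mice ± SD.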

Mus musculus [3] = experiment: Biodistribution was measured in mice heart 60 minutes after intravenous injection of [125I]-labeled styrylbenzene.; format: ADME, organism-based; settings: in vivo, 1 h; outline: as §2
Mus musculus [4] = experiment: Biodistribution was measured in mice kidney 2 minutes after intravenous injection of [125I]-labeled styrylbenzene.; format: ADME, organism-based; settings: in vivo; outline: as §2
Mus musculus [5] = experiment: Biodistribution was measured in mice kidney 24 hours after intravenous injection of [125I]-labeled styrylbenzene.; format: ADME, organism-based; settings: in vivo; outline: as §2
Mus musculus [6] = experiment: Biodistribution was measured in mice kidney 30 minutes after intravenous injection of [125I]-labeled styrylbenzene.; format: ADME, organism-based; settings: in vivo, 0.5 h; outline: as §2
Mus musculus [7] = experiment: Biodistribution was measured in mice kidney 6 hours after intravenous injection of [125I]-labeled styrylbenzene.; format: ADME, organism-based; settings: in vivo; outline: as §2
Mus musculus [8] = experiment: Biodistribution was measured in mice kidney 60 minutes after intravenous injection of [125I]-labeled styrylbenzene.; format: ADME, organism-based; settings: in vivo, 1 h; outline: as §2
Mus musculus [9] = experiment: Biodistribution was measured in mice liver 2 minutes after intravenous injection of [125I]-labeled styrylbenzene.; format: ADME, organism-based; settings: in vivo; outline: as §2
Mus musculus [10] = experiment: Biodistribution was measured in mice liver 24 hours after intravenous injection of [125I]-labeled styrylbenzene.; format: ADME, organism-based; settings: in vivo; outline: as §2
Mus musculus [11] = experiment: Biodistribution was measured in mice liver 30 minutes after intravenous injection of [125I]-labeled styrylbenzene.; format: ADME, organism-based; settings: in vivo, 0.5 h; outline: as §2
Mus musculus [12] = experiment: Biodistribution was measured in mice liver 60 minutes after intravenous injection of [125I]-labeled styrylbenzene.; format: ADME, organism-based; settings: in vivo, 1 h; outline: as §2
Mus musculus [13] = experiment: Biodistribution was measured in mice muscle 30 minutes after intravenous injection of [125I]-labeled styrylbenzene.; format: ADME, organism-based, Muscle tissue; settings: in vivo, 0.5 h; outline: as §2
Mus musculus [14] = experiment: Biodistribution was measured in mice muscle 6 hours after intravenous injection of [125I]-labeled styrylbenzene.; format: ADME, organism-based, Muscle tissue; settings: in vivo; outline: as §2
Mus musculus [15] = experiment: Biodistribution was measured in mice muscle 60 minutes after intravenous injection of [125I]-labeled styrylbenzene.; format: ADME, organism-based, Muscle tissue; settings: in vivo, 1 h; outline: as §2
Mus musculus [16] = experiment: Biodistribution was measured in mice skin 2 minutes after intravenous injection of [125I]-labeled styrylbenzene.; format: ADME, organism-based, Zone of skin; settings: in vivo; outline: as §2
Mus musculus [17] = experiment: Biodistribution was measured in mice skin 24 hours after intravenous injection of [125I]-labeled styrylbenzene.; format: ADME, organism-based, Zone of skin; settings: in vivo; outline: as §2
Mus musculus [18] = experiment: Biodistribution was measured in mice skin 30 minutes after intravenous injection of [125I]-labeled styrylbenzene.; format: ADME, organism-based, Zone of skin; settings: in vivo, 0.5 h; outline: as §2
Mus musculus [19] = experiment: Biodistribution was measured in mice skin 6 hours after intravenous injection of [125I]-labeled styrylbenzene.; format: ADME, organism-based, Zone of skin; settings: in vivo; outline: as §2
Mus musculus [20] = experiment: Biodistribution was measured in mice skin 60 minutes after intravenous injection of [125I]-labeled styrylbenzene.; format: ADME, organism-based, Zone of skin; settings: in vivo, 1 h; outline: as §2
Mus musculus [21] = experiment: Biodistribution was measured in mice spleen 2 minutes after intravenous injection of [125I]-labeled styrylbenzene.; format: ADME, organism-based; settings: in vivo; outline: as §2
Mus musculus [22] = experiment: Biodistribution was measured in mice spleen 24 hours after intravenous injection of [125I]-labeled styrylbenzene.; format: ADME, organism-based; settings: in vivo
Mus musculus [23] = experiment: Biodistribution was measured in mice spleen 30 minutes after intravenous injection of [125I]-labeled styrylbenzene.; format: ADME, organism-based; settings: in vivo, 0.5 h
Outline: (§3)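 ICR mice (2-3 months old, 20-30 g) under ether anesthesia; 0.15 mL saline containing 5-10 µCi ¹²⁵I tracer injected into tail vein. Sacrifice by cardiac excision at set times; organs removed, weighed, γ-counted. Expressed as % dose per organ versus diluted aliquots of injectate. Mean of three or four mice ± SD.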

Mus musculus [24] = experiment: Biodistribution was measured in mice spleen 60 minutes after intravenous injection of [125I]-labeled styrylbenzene.; format: ADME, organism-based; settings: in vivo, 1 h; outline: as §3
Mus musculus [25] = experiment: Biodistribution was measured in mice blood 2 minutes after intravenous injection of [125I]-labeled styrylbenzene.; format: ADME, organism-based; settings: in vivo; outline: as §2
Mus musculus [26] = experiment: Biodistribution was measured in mice blood 24 hours after intravenous injection of [125I]-labeled styrylbenzene.; format: ADME, organism-based; settings: in vivo; outline: as §2
Mus musculus [27] = experiment: Biodistribution was measured in mice blood 30 minutes after intravenous injection of [125I]-labeled styrylbenzene.; format: ADME, organism-based; settings: in vivo, 0.5 h; outline: as §2
Mus musculus [28] = experiment: Biodistribution was measured in mice lung 2 minutes after intravenous injection of [125I]-labeled styrylbenzene.; format: ADME, organism-based; settings: in vivo; outline: as §2
Mus musculus [29] = experiment: Biodistribution was measured in mice lung 24 hours after intravenous injection of [125I]-labeled styrylbenzene.; format: ADME, organism-based; settings: in vivo, in the assay text read “thioflavin” for “styrylbenzene”; outline: as §2
Mus musculus [30] = experiment: Biodistribution was measured in mice lung 30 minutes after intravenous injection of [125I]-labeled styrylbenzene.; format: ADME, organism-based; settings: in vivo, 0.5 h; outline: as §2
Mus musculus [31] = experiment: Biodistribution was measured in mice lung 6 hours after intravenous injection of [125I]-labeled styrylbenzene.; format: ADME, organism-based; settings: in vivo, in the assay text read “thioflavin” for “styrylbenzene”; outline: as §2
Mus musculus [32] = experiment: Biodistribution was measured in mice lung 60 minutes after intravenous injection of [125I]-labeled styrylbenzene.; format: ADME, organism-based; settings: in vivo, 1 h; outline: as §2
Mus musculus [33] = experiment: Biodistribution was measured in mice muscle 2 minutes after intravenous injection of [125I]-labeled styrylbenzene.; format: ADME, organism-based, Muscle tissue; settings: in vivo, in the assay text read “thioflavin” for “styrylbenzene”; outline: as §2
Mus musculus [34] = experiment: Biodistribution was measured in mice muscle 24 hours after intravenous injection of [125I]-labeled styrylbenzene.; format: ADME, organism-based, Muscle tissue; settings: in vivo; outline: as §2
Mus musculus [35] = experiment: Biodistribution was measured in mice brain 6 hours after intravenous injection of [125I]-labeled styrylbenzene; format: ADME, organism-based; settings: in vivo; outline: as §2
Mus musculus [36] = experiment: Biodistribution was measured in mice brain 60 minutes after intravenous injection of [125I]-labeled styrylbenzene; format: ADME, organism-based; settings: in vivo, 1 h; outline: as §2
Mus musculus [37] = experiment: Biodistribution was measured in mice heart 2 minutes after intravenous injection of [125I]-labeled styrylbenzene.; format: ADME, organism-based; settings: in vivo; outline: as §2
Mus musculus [38] = experiment: Biodistribution was measured in mice heart 24 hours after intravenous injection of [125I]-labeled styrylbenzene.; format: ADME, organism-based; settings: in vivo; outline: as §2
Mus musculus [39] = experiment: Biodistribution was measured in mice heart 30 minutes after intravenous injection of [125I]-labeled styrylbenzene.; format: ADME, organism-based; settings: in vivo, 0.5 h; outline: as §2
Mus musculus [40] = experiment: Biodistribution was measured in mice blood 6 hours after intravenous injection of [125I]-labeled styrylbenzene.; format: ADME, organism-based; settings: in vivo; outline: as §2
Mus musculus [41] = experiment: Biodistribution was measured in mice blood 60 minutes after intravenous injection of [125I]-labeled styrylbenzene.; format: ADME, organism-based; settings: in vivo, 1 h; outline: as §2
Mus musculus [42] = experiment: Biodistribution was measured in mice brain 2 minutes after intravenous injection of [125I]-labeled styrylbenzene; format: ADME, organism-based; settings: in vivo, in the assay text read “thioflavin” for “styrylbenzene”; outline: as §2
Mus musculus [43] = experiment: Biodistribution was measured in mice brain 24 hours after intravenous injection of [125I]-labeled styrylbenzene; format: ADME, organism-based; settings: in vivo, in the assay text read “thioflavin” for “styrylbenzene”; outline: as §2
Mus musculus [44] = experiment: Biodistribution was measured in mice brain 30 minutes after intravenous injection of [125I]-labeled styrylbenzene; format: ADME, organism-based; settings: in vivo, 0.5 h; outline: as §2
Mus musculus [45] = experiment: Biodistribution was measured in mice liver 6 hours after intravenous injection of [125I]-labeled styrylbenzene.; format: ADME, organism-based; settings: in vivo, in the assay text read “thioflavin” for “styrylbenzene”; outline: as §2
Mus musculus [46] = experiment: Biodistribution was measured in mice spleen 6 hours after intravenous injection of [125I]-labeled thioflavin.; settings: in vivo
[47] = target: T1, Amyloid-beta precursor protein; experiment: Inhibition constant of compound on ligand binding to aggregates of Amyloid beta was measured by comparing with [125I]TZDM
Outline: (§4)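 Aβ(1-40) or Aβ(1-42) peptide pre-aggregated at 0.5 or 0.25 mg/mL respectively in pH 7.4 buffer (10 mM sodium phosphate, 1 mM EDTA), 37 °C for 36-42 h with shaking. Fibrils (10-50 nM final) incubated with ¹²⁵I radioligand in 10% EtOH, 3 h at room temperature. Bound ligand separated by GF/B filtration and γ-counted. Ki from nonlinear regression. Three independent experiments, each in duplicate, mean ± SEM.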

[48] = target: T1, Amyloid-beta precursor protein; experiment: Inhibition constant of compound on ligand binding to aggregates of Amyloid beta was measured by comparing with [125I]IMSB; outline: as §4
[49] = target: T1, Amyloid-beta precursor protein; experiment: Inhibition constant for amyloid beta compared to [125I]TZDM; outline: as §1

T1 sequence (P05067 whole entry): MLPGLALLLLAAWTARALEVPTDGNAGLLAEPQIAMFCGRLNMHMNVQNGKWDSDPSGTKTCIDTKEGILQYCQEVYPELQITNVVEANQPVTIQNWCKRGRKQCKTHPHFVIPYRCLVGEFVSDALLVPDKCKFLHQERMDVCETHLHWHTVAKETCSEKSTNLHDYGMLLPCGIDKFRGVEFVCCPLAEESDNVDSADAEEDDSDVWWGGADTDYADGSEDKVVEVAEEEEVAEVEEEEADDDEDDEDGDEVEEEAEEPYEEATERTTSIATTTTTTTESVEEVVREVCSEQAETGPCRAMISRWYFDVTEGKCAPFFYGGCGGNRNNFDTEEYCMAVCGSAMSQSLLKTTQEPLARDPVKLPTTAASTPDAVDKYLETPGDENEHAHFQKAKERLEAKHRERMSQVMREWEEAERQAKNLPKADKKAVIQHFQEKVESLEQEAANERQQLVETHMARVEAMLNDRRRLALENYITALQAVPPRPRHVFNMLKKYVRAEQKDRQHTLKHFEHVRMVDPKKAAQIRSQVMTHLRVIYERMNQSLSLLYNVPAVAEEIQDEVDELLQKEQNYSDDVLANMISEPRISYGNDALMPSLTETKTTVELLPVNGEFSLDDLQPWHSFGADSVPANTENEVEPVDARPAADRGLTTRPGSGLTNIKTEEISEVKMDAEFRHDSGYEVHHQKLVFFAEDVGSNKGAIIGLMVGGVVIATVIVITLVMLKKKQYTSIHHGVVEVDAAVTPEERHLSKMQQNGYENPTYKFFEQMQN

## CN(C)c1ccc(-c2nc3ccc(Br)cc3s2)cc1
[1]
  Ki: > 3000 nM

## CN1CCN(c2ccc(-c3nc4ccc(Br)cc4s3)cc2)CC1
[1]
  Ki: > 2400 nM

## CN1CCN(c2ccc(-c3nc4ccc(I)cc4s3)cc2)CC1
Mus musculus [2]
  Dose/organ: 0.22%
Mus musculus [3]
  Dose/organ: 0.66%
Mus musculus [4]
  Dose/organ: 6.46%
Mus musculus [5]
  Dose/organ: 1.15%
Mus musculus [6]
  Dose/organ: 8.06%
Mus musculus [7]
  Dose/organ: 3.62%
Mus musculus [8]
  Dose/organ: 7.99%
Mus musculus [9]
  Dose/organ: 28.84%
Mus musculus [10]
  Dose/organ: 3.05%
Mus musculus [11]
  Dose/organ: 21.22%
Mus musculus [12]
  Dose/organ: 17.2%
Mus musculus [13]
  Dose/organ: 18.82%
Mus musculus [14]
  Dose/organ: 6.65%
Mus musculus [15]
  Dose/organ: 19.46%
Mus musculus [16]
  Dose/organ: 4.06%
Mus musculus [17]
  Dose/organ: 1.64%
Mus musculus [18]
  Dose/organ: 6.07%
Mus musculus [19]
  Dose/organ: 3.17%
Mus musculus [20]
  Dose/organ: 5.63%
Mus musculus [21]
  Dose/organ: 0.89%
Mus musculus [22]
  Dose/organ: 0.08%
Mus musculus [23]
  Dose/organ: 0.87%
Mus musculus [24]
  Dose/organ: 0.6%
Mus musculus [25]
  Dose/organ: 8.02%
Mus musculus [26]
  Dose/organ: 0.41%
Mus musculus [27]
  Dose/organ: 5.15%
Mus musculus [28]
  Dose/organ: 12.8%
Mus musculus [29]
  Dose/organ: 0.44%
Mus musculus [30]
  Dose/organ: 4.14%
Mus musculus [31]
  Dose/organ: 1.15%
Mus musculus [32]
  Dose/organ: 3.38%
Mus musculus [33]
  Dose/organ: 13.24%
Mus musculus [34]
  Dose/organ: 2.44%
Mus musculus [35]
  Dose/organ: 1.08%
Mus musculus [36]
  Dose/organ: 1.89%
Mus musculus [37]
  Dose/organ: 2.19%
Mus musculus [38]
  Dose/organ: 0.08%
Mus musculus [39]
  Dose/organ: 0.69%
Mus musculus [40]
  Dose/organ: 1.49%
Mus musculus [41]
  Dose/organ: 4.16%
Mus musculus [42]
  Dose/organ: 1.5%
Mus musculus [43]
  Dose/organ: 0.91%
Mus musculus [44]
  Dose/organ: 1.59%
[1]
  Ki: > 2000 nM
Mus musculus [45]
  Dose/organ: 5.79%
Mus musculus [46]
  Dose/organ: 0.22%

## O=C(O)c1cc(/N=N/c2ccc(-c3ccc(/N=N/c4ccc(O)c(C(=O)O)c4)cc3)cc2)ccc1O [CHRYSAMINE G]
[47]
  Ki: > 2000 nM
[48]
  Ki: 0.4 nM
[49]
  Ki: > 1000 nM
[1]
  Ki: 0.14 nM
